The text below walks through data of ChEMBL document CHEMBL5149984, “Discovery of HN37 as a Potent and Chemically Stable Antiepileptic Drug Candidate” (J Med Chem, 2021).

SMILES strings stand for the structures. Some results are limits rather than exact numbers.

Data set [1] has as its target T1, Potassium voltage-gated channel subfamily KQT member 4 (Homo sapiens) (UniProt P56696).
T1 sequence (whole entry): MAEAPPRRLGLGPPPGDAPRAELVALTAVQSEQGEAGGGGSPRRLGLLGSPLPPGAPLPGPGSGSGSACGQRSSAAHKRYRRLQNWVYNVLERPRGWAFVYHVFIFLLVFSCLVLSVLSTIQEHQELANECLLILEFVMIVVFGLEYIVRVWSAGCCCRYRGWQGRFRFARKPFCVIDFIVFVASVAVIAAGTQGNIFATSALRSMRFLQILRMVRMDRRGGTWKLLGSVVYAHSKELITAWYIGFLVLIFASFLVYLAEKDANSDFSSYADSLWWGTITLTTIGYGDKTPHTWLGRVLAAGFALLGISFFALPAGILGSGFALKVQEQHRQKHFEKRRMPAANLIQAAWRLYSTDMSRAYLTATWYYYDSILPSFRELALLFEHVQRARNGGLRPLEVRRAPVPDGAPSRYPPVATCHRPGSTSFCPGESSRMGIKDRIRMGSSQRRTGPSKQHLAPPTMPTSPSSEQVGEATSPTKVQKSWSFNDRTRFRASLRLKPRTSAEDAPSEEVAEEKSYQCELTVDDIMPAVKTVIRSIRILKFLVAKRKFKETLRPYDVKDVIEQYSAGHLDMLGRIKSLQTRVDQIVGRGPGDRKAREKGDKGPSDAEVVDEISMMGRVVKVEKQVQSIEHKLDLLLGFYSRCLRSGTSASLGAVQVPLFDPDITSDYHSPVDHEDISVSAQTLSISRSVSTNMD
The data set is described as follows: Agonist activity at human KCNQ4 channel expressed in CHO cells assessed as amplitude change of outward current at 10 uM by patch clamp method. Type of data set: cell-based. The note with it: filed as agonist. An outline of the steps:
(§1)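 Whole-cell patch clamp at room temperature on CHO cells (DMEM/F12, 10% FBS) transiently co-transfected with EGFP and hKCNQ1, rKCNQ2, rKCNQ3 A278T, hKCNQ4 or hKCNQ5; KCNQ2/3 at 1:1 cDNA ratio. Pipette solution 145 mM KCl, 5 mM MgATP, pH 7.3; bath 140 mM NaCl, 5 mM KCl, pH 7.4, under perfusion. V1/2 from Boltzmann fits; I/I0 is current amplitude with versus without compound; n = 4−6.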
In general terms: Patch clamp records ionic current or voltage across a cell membrane.

Data set [2] has as its system Mus musculus. The data set is described as follows: Anticonvulsant activity in MES induced Kunming mouse model of seizure at 30 mg/kg, po after 1 hr. The class given is functional. An outline of the steps: (§2)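 MES test in male KM mice. Compounds freshly suspended in 0.5% CMC-Na and given by gavage at 20 mL/kg; 160 V stimulus through ear clips. Protection scored as absence of hindlimb tonic extension; time course at 0.25, 0.5, 1 and 2 h, otherwise tested at 1 h. ED50 from dose−response by nonlinear regression; Fisher's exact test versus vehicle.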

Data set [3] concerns the target T1, Potassium voltage-gated channel subfamily KQT member 4 (Homo sapiens). The data set is described as follows: Agonist activity at human KCNQ4 channel expressed in CHO cells assessed as shift of half voltage of maximal activation at 10 uM by patch clamp method. The note with it: filed as agonist. Type of data set: cell-based. The gist of the method:
as §1

Data set [4] deals with CHO. The data set is described as follows: Agonist activity at rat KCNQ3 A278T mutant expressed in CHO cells assessed as shift of half voltage of maximal activation at 10 uM by patch clamp method. The note with it: filed as agonist. Type of data set: cell-based. The gist of the method:
as §1

The next data set concerns the target Cytochrome P450 2B6 (Homo sapiens, UniProt P20813). The data set is described as follows: Time dependent inhibition of human liver microsome CYP2B6 preincubated for 0.5 hrs in presence of NADPH followed by substrate addition by LC-MS/MS method. The class given is ADME, microsomes. The gist of the method:
(§3)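 Human liver microsomes preincubated 0.5 h with 0.10–50 μM test compound, with or without NADPH, then CYP-specific probe substrate added and incubation continued. Metabolite measured by LC-MS/MS; % activity remaining relative to no-compound control; IC50 fitted by Probit model. For CYP3A4, midazolam 1′-hydroxylation and testosterone 6β-hydroxylation were read separately.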

In data set [5] the test system is CHO. The data set is described as follows: Agonist activity at rat KCNQ3 A278T mutant expressed in CHO cells assessed as amplitude change of outward current at 0.1 uM by patch clamp method. Type of data set: cell-based. Conditions: filed as agonist. The gist of the method: as §1
The target in a further data set is CYP2D6 (Homo sapiens, UniProt P10635). The data set is described as follows: Inhibition of human liver microsome CYP2D6 at 0.10 to 50 uM preincubated with NADPH for 0.5 hrs followed by substrate addition by LC-MS/MS method relative to control. The class given is ADME. Conditions: liver microsomes, dose 0.1-50 µM.
Sequence of CYP2D6 (P10635 whole entry): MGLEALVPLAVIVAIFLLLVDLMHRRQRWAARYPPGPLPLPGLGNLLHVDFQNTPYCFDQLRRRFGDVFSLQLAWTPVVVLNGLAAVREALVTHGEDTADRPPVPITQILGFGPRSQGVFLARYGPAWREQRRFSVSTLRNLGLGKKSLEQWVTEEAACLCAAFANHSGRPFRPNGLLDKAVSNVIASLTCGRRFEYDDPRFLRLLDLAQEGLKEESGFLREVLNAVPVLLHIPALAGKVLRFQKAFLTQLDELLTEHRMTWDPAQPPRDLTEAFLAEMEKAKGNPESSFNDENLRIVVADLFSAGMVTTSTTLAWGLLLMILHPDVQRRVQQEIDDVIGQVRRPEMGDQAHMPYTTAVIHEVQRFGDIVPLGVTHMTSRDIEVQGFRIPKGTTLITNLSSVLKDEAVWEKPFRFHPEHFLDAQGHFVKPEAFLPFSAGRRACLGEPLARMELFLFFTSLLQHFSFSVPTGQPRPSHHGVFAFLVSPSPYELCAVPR
A short description of data set [6]: Ratio of TC50 for Kunming mouse to EC50 for anticonvulsant activity in Kunming mouse. The class given is toxicity. The gist of the method:
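Male KM mice dosed orally in 0.5% CMC-Na and killed straight after the 1 h MES or rotarod test. Brain and plasma levels measured by LC−MS/MS. EC50 and TC50 fitted by nonlinear regression of protection or motor impairment against mean brain concentration; ratio = TC50,brain/EC50,brain.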

Data set [7] in a line: Metabolic stability in dog liver microsomes assessed as intrinsic clearance. The note with it: read-out: CLH. Type of data set: ADME, Canis lupus familiaris, Microsome.
For data set [8], the target named is T1, Potassium voltage-gated channel subfamily KQT member 4 (Homo sapiens). The data set is described as follows: Agonist activity at human KCNQ4 channel expressed in CHO cells assessed as shift of half voltage of maximal activation at 0.1 uM by patch clamp method. The note with it: filed as agonist. Type of data set: cell-based. An outline of the steps:
as §1

The next data set concerns the target Cytochrome P450 2C9 (Homo sapiens, UniProt P11712). Briefly: Time dependent inhibition of human liver microsome CYP2C9 preincubated for 0.5 hrs in presence or absence of NADPH followed by substrate addition by LC-MS/MS method. The class given is ADME, microsomes. An outline of the steps: as §3
In general terms: Liver microsomes are vesicles of endoplasmic reticulum, rich in cytochrome P450 enzymes.

Data set [9] can be described thus: Cmax in Sprague-Dawley rat at 20 mg/kg, po measured upto 24 hrs by LC-MS/MS method. The class given is ADME, organism-based. On the set-up: time < 24 hrs, dose 20 mg/kg, route po. The note with it: in vivo. An outline of the steps: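 Male SD rats (180−220 g) dosed orally at 2, 6 or 20 mg/kg in escalating fashion, handled as in the mouse study: 12 h fast, acetonitrile extraction of plasma, LC−MS/MS quantification. AUC0−t by trapezoidal method to the last measurable concentration.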

Data set [10] concerns the target T1, Potassium voltage-gated channel subfamily KQT member 4 (Homo sapiens). Briefly: Agonist activity at human KCNQ4 channel expressed in CHO cells assessed as amplitude change of outward current at 0.1 uM by patch clamp method. Type of data set: cell-based. Conditions: filed as agonist. An outline of the steps: as §1
Data set [11] concerns Mus musculus. Briefly: Anticonvulsant activity in MES induced Kunming mouse model of seizure at 3 mg/kg, po after 1 hr. The class given is functional. An outline of the steps: as §2

Sequence of Cytochrome P450 2B6 (P20813 whole entry): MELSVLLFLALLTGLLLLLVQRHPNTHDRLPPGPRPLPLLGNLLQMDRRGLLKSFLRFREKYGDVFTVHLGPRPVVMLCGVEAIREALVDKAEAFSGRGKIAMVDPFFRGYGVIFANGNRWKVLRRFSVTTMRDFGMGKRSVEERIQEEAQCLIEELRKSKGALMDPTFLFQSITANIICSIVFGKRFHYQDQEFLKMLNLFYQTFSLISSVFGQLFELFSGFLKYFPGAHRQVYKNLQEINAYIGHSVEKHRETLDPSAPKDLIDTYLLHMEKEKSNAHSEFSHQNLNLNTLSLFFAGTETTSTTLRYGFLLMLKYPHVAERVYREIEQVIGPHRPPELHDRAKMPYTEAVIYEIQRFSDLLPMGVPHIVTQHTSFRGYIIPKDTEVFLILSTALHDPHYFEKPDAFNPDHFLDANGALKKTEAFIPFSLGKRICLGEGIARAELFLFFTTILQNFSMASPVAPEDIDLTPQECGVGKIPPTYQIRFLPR
Sequence of Cytochrome P450 2C9 (P11712 whole entry): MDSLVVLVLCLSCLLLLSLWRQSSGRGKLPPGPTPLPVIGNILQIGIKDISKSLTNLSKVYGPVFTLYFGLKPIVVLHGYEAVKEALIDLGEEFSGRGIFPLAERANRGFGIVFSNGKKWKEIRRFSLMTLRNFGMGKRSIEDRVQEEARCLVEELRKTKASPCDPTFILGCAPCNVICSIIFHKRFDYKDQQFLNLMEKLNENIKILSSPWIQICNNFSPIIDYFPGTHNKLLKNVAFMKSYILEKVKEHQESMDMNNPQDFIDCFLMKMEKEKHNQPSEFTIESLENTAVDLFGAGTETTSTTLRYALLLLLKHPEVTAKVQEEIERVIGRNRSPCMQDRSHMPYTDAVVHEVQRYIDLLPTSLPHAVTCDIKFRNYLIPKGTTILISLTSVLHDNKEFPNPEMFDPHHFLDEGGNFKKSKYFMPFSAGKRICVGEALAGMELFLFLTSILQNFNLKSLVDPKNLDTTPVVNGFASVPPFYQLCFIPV

Regarding `CCOC(=O)Nc1ccc(NCc2ccc(F)cc2)cc1N` [EZOGABINE], the Activity in data set [1] is 2.85; in the data set on Mus musculus [2], 60%; in data set [3], -34.1 mV; with CHO [4] it was -46.8 mV.

As a reminder, the IC50 is the midpoint of a concentration-inhibition curve. A word on the inhibition: it is the percentage by which the read-out fell short of the control. Usually Cmax stands for the maximum level reached in the sampled fluid or tissue. As for `C#CCN(Cc1ccc(F)cc1)c1cc(C)c(NC(=O)OC)c(C)c1`, the IC50 on Cytochrome P450 2B6 is 5.76 µM; at Cytochrome P450 2C9, more than 50 µM. Also, the Activity in the data set with CHO [5] was 2.1; in data set [8] it was -56.6 mV; in [10], 3.76; in the data set with Mus musculus [11], 62.5%. This compound also returned an inhibition at 0.5 h, up to 50 µM against CYP2D6 of less than 25%. Also, the selectivity ratio in data set [6] is 49.6. Also, the CLint scaled in [7] amounted to 97.2 mL/min/kg. In data set [9], the highest level (Cmax) was 323 ng/mL.
